Our source for the cytotoxicity values is ChEMBL document CHEMBL4513216, “Probing the Open Global Health Chemical Diversity Library for Multistage-Active Starting Points for Next-Generation Antimalarials” (ACS Infect Dis, 2020).

The series can be described thus: Toxicity liver stage against HepG2, at 10uM. As to conditions: human, HepG2-A16-CD81EGFP cells; read-out: INHIBITION
Set-up: test concentration 10 uM, cell line HepG2-A16-CD81EGFP. The format is cell-based. Summed up:
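Uninfected HepG2-A16-CD81EGFP cells, 3 × 10^3 per well, 1536-well, plated on prespotted compound at 10 μM final, parasite-free screening media added to match infected plates; puromycin 10 μM positive, DMSO 0.5% negative; run in parallel with 48 h PbLuc assay at 37 °C, 5% CO2; viability by CellTiter-Glo luminescence, normalized to controls.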
Turning to `COc1ccc(-c2csc3c2c(N)nc(=O)n3CCN(C)C)cc1`, the cytotoxicity at 10 µM was -49.9%.

Regarding `Cc1noc([C@@H](C)NCc2cccc(Cl)c2)c1C(=O)O`, the cytotoxicity at 10 µM is -0.802%. Consider `CCC[C@@H]1CN(Cc2nnc(-c3cccc(F)c3)o2)C[C@H]1NC(C)=O`, for which the cytotoxicity at 10 µM was 0.833%. In the case of `CN(C)C(=O)c1cccc(CN2CCN(CC(O)C(C)(C)C)CC2)c1` (stereo not given), the cytotoxicity at 10 µM came out at 1.74%.

On to `CC(=O)N1CCc2c(nc(N(C)C)nc2NCc2cccs2)C1`, for which the cytotoxicity at 10 µM is -50.6%.

With `Cc1ccnn1CCC(=O)N1CCC(c2cnccn2)CC1`, the cytotoxicity at 10 µM was -26.1%. With `Cc1ncsc1CNC(=O)NCC1(c2ccc3c(c2)OCO3)CC1`, the cytotoxicity at 10 µM worked out at 14.3%. Turning to `Cn1cc(N2C(=O)CC[C@@H]3[C@H]2CCN3Cc2nccs2)cn1`, the cytotoxicity at 10 µM came out at 8.62%. Then `Cc1oc(C)c(C(=O)NCc2cccnc2)c1C`, with 5.19%; and `Cc1ccc(C(=O)NC2CCN(S(C)(=O)=O)CC2)c(=O)[nH]1`, with 15.7%. Then `Cc1nn(C)c(N(C)C)c1CNCc1ccc(Cn2cncn2)cc1`, with -6.94%; and `CC(C)C(=O)NCCCNC(=O)Nc1cc(-c2ccccc2)ns1`, with 20.3%. For `CC1CN(C(=O)c2cscn2)c2ccccc2S1` (stereo not given), the cytotoxicity at 10 µM came out at 6.43%.

Regarding `Cc1nc(CC(=O)N2CCN(c3ccc(N(C)C)cc3)CC2)cs1`, the cytotoxicity at 10 µM is 0.236%. As to `O=S(=O)(c1cccs1)N1CC[C@H]2[C@H]1CCN2CC1CC1`, the cytotoxicity at 10 µM is 2.94%. For `CC(=O)NCCC(=O)NC(C)c1sc(-c2ccccc2F)nc1C` (stereo not given) the value was 7.92%. For `CNC(=O)[C@@]12CCC3(CCN(S(C)(=O)=O)CC3)[C@@H]1CN(C(C)=O)C2` the value was -2.07%. As for `COCCN1CCCn2cnc(CNC(=O)N(C)C)c2C1`, the cytotoxicity at 10 µM was 4.47%. Turning to `CC(C)(C)CN1CCN(CC2CC2)C(CCO)C1` (stereo not given), the cytotoxicity at 10 µM was -2.42%. With `COCCOc1ccc(NC(=O)N2CCCC2c2cccs2)cn1` (stereo not given), the cytotoxicity at 10 µM is -3.17%. In the case of `CN1CCN(Cc2cn3c(n2)CN(Cc2cccc(F)c2)CC3)CC1`, the cytotoxicity at 10 µM is -125%. For the compound `Cc1cc(C(=O)Nc2ccnc(OC3CCOC3)c2)c(C)o1` (stereo not given), the cytotoxicity at 10 µM came out at 6.66%. Then `Cc1cc(CN2CCN(C(=O)NC(C)Cn3ccnc3)CC2)no1` (stereo not given), with -8.54%; and `CCc1noc(C(C)N2CCN(c3ncnc4sccc34)CC2)n1` (stereo not given), with 56.3%. Consider `Cc1ccc(NC2CCN(C(=O)c3cnc(C)s3)CC2)nn1`, for which the cytotoxicity at 10 µM came out at 2.48%. In the case of `CCOCC1CN(C2CCCC2)Cc2cnn(CC3CCOCC3)c21` (stereo not given), the cytotoxicity at 10 µM was -9.13%.

For `CCOC1CCN(C(=O)c2ccc(-c3cccc(C)c3)[nH]c2=O)CC1`, the cytotoxicity at 10 µM worked out at 3.08%. For `O=C(CCc1ccco1)Nc1cc(C(F)(F)F)c[nH]c1=O` the value was 13.9%; for `COc1ccc(CCN2C(=O)O[C@@H]3CN(C)C[C@@H]32)cc1`, -2%; for `CSCCC1c2nc[nH]c2CCN1Cc1ccccc1C#N` (stereo not given), -1.57%.

As for `O=C(c1cn2cc(Cl)ccc2n1)N1CCC(CCn2cccn2)CC1`, the cytotoxicity at 10 µM was -10.2%. With `CCn1c(N)nc2cc(C(=O)NCCc3ccccc3C)cnc21`, the cytotoxicity at 10 µM is -10.8%. For `O=C1[C@@H]2C[C@H](O)CCN2C(=O)CN1CCSc1ccccn1`, the cytotoxicity at 10 µM is -2.96%. Then `O=C(c1cccnc1)N1CCC2(CC1)CN(c1ccccn1)CCO2`, with -69.5%; and `N#CC(NC(=O)CNC(=O)c1ccccc1)c1ccsc1` (stereo not given), with 1.8%. Take `CCC[C@@H]1CN(c2ncnc3ccsc23)C[C@H]1NS(C)(=O)=O`: the cytotoxicity at 10 µM was 3.73%. Then `Cc1ccccc1OCCN1CCCC1CS(N)(=O)=O` (stereo not given), with 18.3%; and `Cc1cncc(C(=O)N2CCO[C@H]3[C@H](OCCN(C)C)CC[C@@H]32)c1`, with 8.07%; and `Cn1cc(CN2CCC[C@]3(C[C@@H](Oc4ccccn4)CO3)C2)cn1`, with 7.5%.

As for `Cc1ccc(CNC(=O)NCc2csc(C)n2)cn1`, the cytotoxicity at 10 µM was -8.24%. In the case of `CN(C)c1cc(CNC(=O)c2cccnc2O)ccn1`, the cytotoxicity at 10 µM is -5.26%. Consider `COc1ccc(CC2(CO)CCN(c3cc(C(N)=O)ccn3)CC2)cc1`, for which the cytotoxicity at 10 µM was -2.41%.

In the case of `O=C(C1CCCC1)N1CCC(c2ncc3c(n2)CCNC3)C1` (stereo not given), the cytotoxicity at 10 µM was -15.3%.

`CS(=O)(=O)N[C@@H]1CCN(Cc2cccnc2)[C@H]1Cc1ccccc1`: the cytotoxicity at 10 µM was -74.5%.

`CCC1=N[C@@]2(CC[C@@H]3CN(S(=O)(=O)CC(C)C)C[C@@H]32)C(=O)N1C`: the cytotoxicity at 10 µM amounted to 5.24%.

For the compound `Cc1cc(C(=O)N2CCC(c3nnc(Cn4ccnc4)n3C)CC2)cs1`, the cytotoxicity at 10 µM is -114%. In the case of `COc1ncc(Cl)c(NCc2ccc([S+](C)[O-])cc2)n1` (stereo not given), the cytotoxicity at 10 µM was -4.18%.

Consider `Cc1nc2ccccc2nc1NCc1cccc(OCC2CCCO2)c1` (stereo not given), for which the cytotoxicity at 10 µM was 44.3%. Consider `CC(CC(=O)c1ccccc1)NC(=O)c1ccon1` (stereo not given), for which the cytotoxicity at 10 µM was -10.7%. Then `CS(=O)(=O)NCC1CCCN(C(=O)Nc2ccccc2N2CCCC2)C1` (stereo not given), with -139%; and `COc1ccc2c(c1)OCC(Cc1ccc(C)nc1N)C2` (stereo not given), with -2.57%; and `Cc1ccc(CN2CCC3(CC(=O)N(c4cccc(F)c4)C3)C2)o1` (stereo not given), with -140%. For `CS(=O)(=O)NC1CCCN(C(=O)Nc2ccccc2Cn2cccn2)C1` (stereo not given), the cytotoxicity at 10 µM was determined as 3.81%. Regarding `COCC(C)Nc1ccc(-c2nc(Cc3ccc(F)cc3)no2)cn1` (stereo not given), the cytotoxicity at 10 µM turned out to be 7.22%. Then `Cc1cc(C)n(CC(C)NC2CCN(Cc3cccnc3)CC2)n1` (stereo not given), with 2.45%; and `COC[C@@]12CC[C@@H](N3CCOCC3)C[C@H]1CCN(c1ncccc1F)C2`, with -3.47%. With `CC(C)NC(=O)N1CCCn2cnc(CO)c2C1`, the cytotoxicity at 10 µM is -151%. Consider `CC(C)c1noc(C(C)N2CCC(c3nc4ccccc4[nH]3)CC2)n1` (stereo not given), for which the cytotoxicity at 10 µM was -3.17%. For `Fc1ccc(CN2CCn3cc(Cn4cccn4)nc3C2)cc1` the value was 0.864%. For `OCC1CCCN1c1cc(NCCc2nccs2)ncn1` (stereo not given), the cytotoxicity at 10 µM came out at 4.58%.

As to `CN(CCNC(=O)c1scnc1Cl)c1ccccc1`, the cytotoxicity at 10 µM worked out at 6.88%.

On to `Cc1noc(C(C)N2CCN(CCC(=O)N3CCCCC3)CC2)n1` (stereo not given), for which the cytotoxicity at 10 µM is -9.24%.

In the case of `Cc1cccc(CN2CC3(CCNCC3)OCC2=O)n1`, the cytotoxicity at 10 µM is -21.7%. On to `O=C(NCCc1cccc(F)c1)NCC(O)c1cccc(F)c1` (stereo not given), for which the cytotoxicity at 10 µM is -13.1%. Take `CC1(C)[C@@H]2CC=C(CN3CCCn4nc(CNS(C)(=O)=O)cc4C3)[C@H]1C2`: the cytotoxicity at 10 µM is -46%. Regarding `C[C@@H]1C(=O)NC[C@H]2CN(Cc3ccc4c(c3)OCO4)C[C@H]21`, the cytotoxicity at 10 µM is 1.44%. For `COc1c(CNCc2ccccc2CO)c(C)nn1C`, the cytotoxicity at 10 µM was found to be 1.04%. Turning to `CCc1cnc(CN(C)C2CCN(Cc3nnc(C4CC4)n3C)C2)o1` (stereo not given), the cytotoxicity at 10 µM is -5.09%. For `COc1cccc(CC2(C(=O)O)CCN(c3ccc(Cl)cn3)CC2)c1`, the cytotoxicity at 10 µM is -14%.

With `CNC(=O)C1(CCCc2ccccn2)CN(Cc2scnc2C)C1`, the cytotoxicity at 10 µM was found to be 18%.
